From PubChem BioAssay
Rows were chosen to be rich in hits. Some 1.8% of all compounds tested hit in one or more screens of this group.
HDAC3 inh: human HDAC3 inhibition. O15379. recombinant HDAC3, fluorogenic peptide/trypsin coupled, fluorescence. inhibition, % at 8.3 µM. 0.15% of 320,000 active; in the data active means inhibition above about 26%, passing the limit was not always enough; inconclusive means no clear call, values can overlap the other calls
Bfl-1 A1 inh: inhibitors of the anti-apoptotic protein A1, read as caspase activation; MEF A1-2A-BIM cells, Caspase-Glo 3/7 luminescence, 3 h; percent of clofoctol response, vehicle zero; caspase activation, % (concentration not given with the values); 0.066% of 330,000 active; AID 2462;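 active means over half of replicate activation scores above 10%, or exactly half above 10 with the replicate mean above 10; inconclusive means replicate mean below 10 yet half the replicates above 10; inactive means over half of replicates below 10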
LANA-H2B inh: blocks KSHV LANA binding to histone H2A/H2B. Q9QR71. cell-free LANA-H2A/H2B peptide, fluorescence polarization. inhibition, % (test concentration not listed). 0.6% of 320,000 active; in the data active means inhibition mostly above about 10%, no sharp cut-off; inactive means mostly below about 6.7%
AI-2 QS modul: modulators of Vibrio harveyi AI-2 quorum sensing system; Vibrio harveyi JMH597 AI-2 luminescence/OD600 ratio, 9 h; stronger effect = lower value; strain lacks LuxN and CqsS sensors; 0 = neutral-control median; 0.4% of 300,000 active; activity change, % at 7.5 µM; in the data active means activity change below about -75%, passing the limit was not always enough; inconclusive means no clear call, values can overlap the other calls;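 further: luminescence divided by OD600 gain over 9 h not by final OD600 alone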
HKDC1 inhibitor: inhibitors of human hexokinase HKDC1; Q2TB90; recombinant HKDC1, G6PDH/diaphorase resazurin coupled fluorescence; inhibition, % at 20 µM; 0.16% of 340,000 active; AID 493160;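 active means inhibition above about 35% when tested at 20 µM, limit read from the data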;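 further: plate controls were DMSO wells with enzyme for no effect and DMSO wells lacking enzyme for full effect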
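System: Recombinant HKDC1 hexokinase | Amount: HKDC1 at 5 µg/mL | Reagent: Glucose with 1 mM ATP | Doses: Single 20 µM dose | Incubation: Reaction time 90 min, room temperature, protected from light | Signal: Coupled resazurin fluorescence, excitation 525 nm, emission 613 nm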
ATG4B inh: inhibitors of human ATG4B cysteine protease; Q9Y4P1; ATG4B cleavage of LC3-PLA2, NBD-HPC fluorescence, 1 h; inhibition, % at 8.33 µM; 0.51% of 340,000 active; AID 504462; in the data active means inhibition above about 40%
Numbers without * were called inactive; ? = inconclusive; . = no result shown; + = active, no number.

SMILES	HDAC3 inh	Bfl-1 A1 inh	LANA-H2B inh	AI-2 QS modul	HKDC1 inhibitor	ATG4B inh
CCN(CC(=O)Nc1ccc2c(c1)OCCO2)C(=O)C(C)Oc1ccc(F)cc1 (stereo not given)	.	.	.	.	-5	-4
CC(=O)Nc1ccc(C2=NNC(=Nc3cccc(S(=O)(=O)N(C)C)c3)SC2)cc1	-1	0	-2	15	-284	-18
CC(C)CC1NC(=O)c2ccc(Cl)cc2-n2c1nc1ccc(Cl)cc1c2=O (stereo not given)	-11	1	2	.	.	.
CC1=C(C(=O)OC(C)C)C(c2cccs2)C(C(=O)OC(C)C)=C(C)N1	29*	0	-4	0	-1	-10
Cc1ccc(S(=O)(=O)N2CCOCC2)cc1C(=O)N1CCN(S(=O)(=O)c2ccccc2F)CC1	.	.	.	.	-1	-1
COc1ccc(C(C)NC(=S)NCc2ccc(F)cc2)cc1 (stereo not given)	-1	0	3	-4	-2	12
S=C(NCc1ccccc1)N/N=C/c1cccs1	5	-3	13*	1	-15	3
CC1=C/C(=N\OS(=O)(=O)c2ccccc2)C(C)=CC1=O	9	17*	0	.	18	0
CCCC(C(=O)NNC(=O)c1ccncc1)c1ccccc1 (stereo not given)	-6	-2	4	.	-6	1
CCC(=O)N1Cc2ccccc2-c2ccccc2C1=O	0	0	-5	3	-2	41*
CC(=O)c1c(C)[nH]c(C(=O)COC(=O)c2ccc(C)s2)c1C	1	0	-3	.	-3	-8
CCC(C)N1CCC(Oc2ccc(C(=O)NCc3ccccn3)cc2)CC1 (stereo not given)	-3	-1	175*	-1	-7	3
O=C(NCC(=O)N(c1ccccc1)C(C(=O)NC1CCCCC1)c1cccnc1)c1ccco1 (stereo not given)	-1	0	9	32	-3	-7
O=C(CN1C(=O)c2cccc3cccc1c23)Nc1ccc(S(=O)(=O)Nc2nccs2)cc1	1	1	-1	-96*	1	-6
COc1ccc(OCC(=O)NCCCNC(=O)COc2ccc(OC)cc2)cc1	-1	1	11*	.	-6	-3
CN(C)C(=O)C1C2NC(=S)N(c3cccc(Cl)c3)C1(C)Oc1ccc(Cl)cc12 (stereo not given)	3	0	8	11	-3	-1
COc1ccc(NS(=O)(=O)c2cc(NC(=O)C3=NN(c4ccccc4)C(=O)CC3)ccc2OC)cc1	-2	0	3	.	-3	-25
Cc1ccc(C(O)P(=O)(OCc2ccccc2)c2ccc(N(C)C)cc2)cc1 (stereo not given)	-11	0	11*	12	-2	-2
O=C(N/N=C/c1cccc([N+](=O)[O-])c1)c1nc2ccccc2c(=O)[nH]1	.	-1	-3	17	-1	10
COc1ccccc1NC(=O)COC(=O)/C=C/c1ccc2c(c1)OCO2	-3	0	14*	12	-7	7
Cc1[nH]c(-c2ccco2)nc1C(=O)O	-1	0	15*	9	1	-3
O=C(Nc1ccc2nc(-c3ccco3)c(-c3ccco3)nc2c1)N1CCCCCC1	5	-1	13	46	45*	47*
CCOCCOC(=O)c1[nH]c2c(c1C)C(=O)CC(c1cccs1)C2 (stereo not given)	2	5.9*	-8	3	0	-4
COc1cccc(CNC(=O)CC(NC(=O)c2ccccc2)c2ccccc2)c1 (stereo not given)	4	1	32*	9	-4	-6
O=c1oc(-c2ccco2)nc2c1cnn2-c1ccccc1	62*	0	-1	1	6	2
SMILES	HDAC3 inh	Bfl-1 A1 inh	LANA-H2B inh	AI-2 QS modul	HKDC1 inhibitor	ATG4B inh
CC(NC(=O)CCC(=O)N1CCCCCC1)c1ccccc1 (stereo not given)	-1	1	14*	7	-7	0
O=C(COc1ncnc2ccccc12)Nc1cccc(S(=O)(=O)N2CCOCC2)c1	-1	0	-3	-25	-12	1
C=CCN(CC=C)C(=O)C1CCN(S(=O)(=O)c2ccc(N3CCCC3=O)cc2)CC1	-4	0	15*	20	-1	-13
CCCn1c(=O)c(C(=O)NNS(=O)(=O)c2ccc(NC(=O)OC)cc2)c(O)c2ccccc21	4	1	0	22	2	-10
CCOC(=O)c1c(NC(=O)CSc2ncnc3[nH]ncc23)sc2c1CCC(C)C2 (stereo not given)	5	0	3	52	5	1
O=C1NC(=O)C(c2cn(-c3ccccc3)nc2-c2ccc(F)cc2)N1 (stereo not given)	0	3	0	-86*	-4	-6
C=CCN1C(=O)NC(c2ccccc2)(C(F)(F)F)S/C1=C(\C#N)c1nnc(N2CCOCC2)n1-c1ccccc1 (stereo not given)	2	0	1	44	7	-3
